Results of several laboratories.
Each line is one published result; the experiments were not run side by side. pEC50: −log10 of the molar value. Values after ≈ are worked out from the molar mass of the structure shown.

| SMILES | target or system | assay | system | setting | endpoint | value |
| --- | --- | --- | --- | --- | --- | --- |
| COC(=O)c1cccc(Nc2nccc(NC3CCCCC3)n2)c1 | BJ | cell growth or viability, ATP luminescence |  | 72 h | pEC50 | < 4.77 |
| CO/N=C(\C(=O)N[C@@H]1C(=O)N2C(C(=O)O)=C(CSc3nc(=O)c(=O)[nH]n3C)CS[C@H]12)c1csc(N)n1 | Salmonella enterica | microbial growth | F98, TYPHIMURIUM | 20 h, pH 7 | MIC | 0.125 µg/mL (≈ 0.225 µM) |
| COC(=O)c1cccc(-c2cccc(Nc3nccc(NC(C)C)n3)c2)c1 | BJ | cell growth or viability, ATP luminescence |  | 72 h | pEC50 | 4.88 |
| Cc1cc(NS(=O)(=O)c2ccc(N)cc2)no1 | Salmonella enterica | microbial growth | ENTERITIDIS | 20 h, pH 5.5 | MIC | 128 µg/mL (≈ 505 µM) |
| O=c1cc(-c2ccc(O)c(O)c2)oc2cc(O)cc(O)c12 | Helicobacter pylori | microbial growth, broth dilution |  | 3.9 µg/mL | inhibition | 100% |
| CNc1ccnc(Nc2cccc(-c3cccnc3)c2)n1 | BJ | cell growth or viability, ATP luminescence |  | 72 h | pEC50 | < 4.70 |
| CCN1CCN(c2cc3c(cc2F)c(=O)c(C(=O)O)cn3C2CC2)CC1 | Salmonella enterica | microbial growth | F98, TYPHIMURIUM | 20 h, pH 7 | MIC | 0.0313 µg/mL (≈ 0.0871 µM) |
| CC[C@H]1OC(=O)[C@H](C)[C@@H](O[C@H]2C[C@@](C)(OC)[C@@H](O)[C@H](C)O2)[C@H](C)[C@@H](O[C@@H]2O[C@H](C)C[C@H](N(C)C)[C@H]2O)[C@](C)(OC)C[C@@H](C)C(=O)[C@H](C)[C@@H](O)[C@]1(C)O | Helicobacter pylori | microbial growth, broth dilution |  | 0.24 µg/mL | inhibition | 81.3% |
| c1ccc(-c2cccc(Nc3nccc(NC4CCCCC4)n3)c2)cc1 | BJ | cell growth or viability, ATP luminescence |  | 72 h | pEC50 | < 5.30 |
| CN(C)[C@@H]1C(O)=C(C(N)=O)C(=O)[C@@]2(O)C(O)=C3C(=O)c4c(O)cccc4[C@@](C)(O)[C@H]3C[C@@H]12 | Salmonella enterica | microbial growth |  | 20 h, pH 5.5 | MIC | 1 µg/mL (≈ 2.25 µM) |
| O=C(O)c1ccc(O)cc1 | Helicobacter pylori | microbial growth, broth dilution |  | 125 µg/mL | inhibition | 100% |
| CN(C)C/C=C/C(=O)Nc1cc2c(Nc3ccc(F)c(Cl)c3)ncnc2cc1O[C@H]1CCOC1 | KB-C2 | cell growth or viability, ATP luminescence |  | 6 µM, 12 days, 3D culture | viability | 92.7% |
| O=c1cc(-c2ccc(O)cc2)oc2cc(O)cc(O)c12 | Helicobacter pylori | microbial growth, broth dilution |  | 3.9 µg/mL | inhibition | 100% |
| Cc1ccc(-c2nc3ccccc3s2)cc1NC(=O)c1cc([N+](=O)[O-])c(NC2CCN(C)CC2)cc1Cl | BJ | cell growth or viability, ATP luminescence |  |  | pEC50 | < 5.04 |
